Assay [1] deals with Estrogen receptor beta (Homo sapiens) (UniProt Q92731). Briefly: Displacement of ES2 from recombinant human ER-beta at 100 uM incubated for 2 hrs by fluorescence based assay relative to control. In outline: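 Fluorescence polarization competition: test compound at 100 μM, 9 nM ES2 with 20 nM recombinant human ER-β in ES2 screening buffer (100 mM potassium phosphate, 100 µg/mL BGG, 0.02% NaN₃). Incubated 2 h protected from light, ex/em 485/530. Percent of remaining polarization versus vehicle control. Means of at least three experiments.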
Sequence of Estrogen receptor beta (Homo sapiens) (Q92731 whole entry): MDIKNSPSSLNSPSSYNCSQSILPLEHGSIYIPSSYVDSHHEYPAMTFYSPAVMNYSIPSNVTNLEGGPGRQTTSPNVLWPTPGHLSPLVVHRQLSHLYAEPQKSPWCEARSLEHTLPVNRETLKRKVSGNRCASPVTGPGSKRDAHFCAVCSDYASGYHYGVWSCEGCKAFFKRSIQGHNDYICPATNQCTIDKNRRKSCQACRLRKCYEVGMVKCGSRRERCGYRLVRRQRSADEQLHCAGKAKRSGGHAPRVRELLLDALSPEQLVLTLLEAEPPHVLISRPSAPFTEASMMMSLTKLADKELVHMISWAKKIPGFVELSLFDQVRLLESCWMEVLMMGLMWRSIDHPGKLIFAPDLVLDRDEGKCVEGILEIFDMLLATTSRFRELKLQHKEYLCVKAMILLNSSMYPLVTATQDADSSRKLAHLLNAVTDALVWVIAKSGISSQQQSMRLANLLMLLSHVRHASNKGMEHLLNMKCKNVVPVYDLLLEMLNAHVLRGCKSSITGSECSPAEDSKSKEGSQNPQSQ

Assay [2] concerns the target T1, Estrogen receptor (Homo sapiens) (UniProt P03372).
T1 sequence (whole entry): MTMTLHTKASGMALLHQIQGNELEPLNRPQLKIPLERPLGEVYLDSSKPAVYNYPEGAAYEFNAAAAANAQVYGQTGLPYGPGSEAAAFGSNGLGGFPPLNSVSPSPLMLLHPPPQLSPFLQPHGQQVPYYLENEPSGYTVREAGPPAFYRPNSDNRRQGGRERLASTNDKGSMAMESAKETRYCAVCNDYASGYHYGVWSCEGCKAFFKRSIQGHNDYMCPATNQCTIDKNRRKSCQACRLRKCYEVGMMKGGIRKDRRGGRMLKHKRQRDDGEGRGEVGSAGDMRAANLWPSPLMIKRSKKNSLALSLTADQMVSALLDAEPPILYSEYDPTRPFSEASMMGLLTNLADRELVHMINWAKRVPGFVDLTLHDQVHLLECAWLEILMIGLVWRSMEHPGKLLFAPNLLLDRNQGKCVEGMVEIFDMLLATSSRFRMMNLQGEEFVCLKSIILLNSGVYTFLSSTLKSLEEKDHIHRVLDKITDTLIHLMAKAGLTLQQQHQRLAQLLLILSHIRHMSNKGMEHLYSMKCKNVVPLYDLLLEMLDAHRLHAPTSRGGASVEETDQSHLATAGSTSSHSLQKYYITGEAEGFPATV
Kind of assay: Displacement of ES2 from recombinant human ER-alpha at 100 uM incubated for 2 hrs by fluorescence based assay relative to control. An outline of the steps: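 Fluorescence polarization competition: test compound at 100 μM, 9 nM ES2 with 30 nM recombinant human ER-α in ES2 screening buffer (100 mM potassium phosphate, 100 µg/mL BGG, 0.02% NaN₃). Incubated 2 h protected from light, ex/em 485/530. Percent of remaining polarization versus vehicle control. Means of at least three experiments.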

The test system of assay [3] is MCF7. Kind of assay: Selective estrogen receptor modulator activity in human MCF7 cells assessed as E2-induced progesterone receptor mRNA expression level at 1 uM incubated for 24 hrs by real time PCR analysis (reference value: 100%). It is filed as cell-based. The conditions noted are these: filed as modulator. An outline of the steps:
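MCF-7 cells grown in MEM with 10% FBS, then held 72 h in charcoal-stripped FBS. […] Genomic DNA removed, RNA extracted, PGR mRNA measured by real-time PCR (40 cycles) from Ct values.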
For orientation: Real-time PCR tracks product formation cycle by cycle.

Assay [4] deals with MCF7. Briefly: Antagonist activity at estrogen receptor in human MCF7 cells assessed as E2-induced progesterone receptor mRNA expression level at 1 uM incubated for 24 hrs by real time PCR analysis (reference value: 100%). The arrangement: scale not given: the % may be the effect or the level left. The conditions noted are these: filed as antagonist. It is filed as cell-based. An outline of the steps: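 ER-positive MCF-7 cells grown in MEM with 10% FBS, 37 °C, 5% CO2, then preconditioned 72 h in charcoal-stripped FBS. […] RNA extracted after genomic DNA removal; PGR mRNA quantified by real-time PCR from threshold cycle, 40 cycles.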

Bounds are passed on as bounds.

As for `Oc1ccc(C(=C(Cn2cncn2)c2ccc(O)c(F)c2)c2ccc(O)cc2)cc1`, the figures for the inhibition in assay [1] and in assay [2] were 0% and 2%, respectively.
As for `Nc1ccc(C(Cn2ccnc2)=C(c2ccc(O)cc2)c2ccc(O)cc2)cc1`, the Activity in the assay on MCF7 [3] turned out to be 26%. The inhibition in assay [1] (filed as modulator) and in assay [2] (filed as modulator) was more than 90% each time.
With `Oc1ccc(C(Cn2cncn2)=C(c2ccc(O)cc2)c2ccc(O)cc2)cc1`, the inhibition (usually the drop in the measured response relative to a control, in per cent) in assay [1] (filed as modulator) is 40%; in assay [2] (filed as modulator) it was 45%.
As to `CCC(=C(c1ccc(O)cc1)c1ccc(OCCN)cc1)c1ccccc1`, the Activity with MCF7 [4] was 33%.
Regarding `CC/C(=C(\c1ccc(O)cc1)c1ccc(OCCN(C)C)cc1)c1ccccc1`, the Activity with MCF7 [4] amounted to 10%.
With `Nc1cccc(C(Cn2ccnc2)=C(c2ccc(O)cc2)c2ccc(O)cc2)c1`, the inhibition in assay [1] (filed as modulator) was 71%; in assay [2] (filed as modulator), 60%.
For the compound `N#CCC(=C(c1ccc(O)cc1)c1ccc(O)cc1)c1ccc(O)cc1`, the results for the inhibition in assay [1] and in assay [2] were 3% and 0%, respectively.
For the compound `Oc1ccc(C(Cn2ccnc2)=C(c2ccc(O)cc2)c2ccc(O)cc2)cc1`, in the assay with MCF7 [3], the Activity amounted to 26%. In addition, the inhibition in assay [1] (filed as modulator) and in assay [2] (filed as modulator) was more than 90% in each case.
Regarding `Oc1ccc(C(=C(Cn2cncn2)c2ccccc2)c2ccc(O)cc2)cc1`, the inhibition in assay [1] was 33%; in assay [2], 12%.
The corresponding values for `Oc1ccc(C(=C(Cn2ccnc2)c2cccc(O)c2)c2ccc(O)cc2)cc1` are 29% and 0%.
For `Oc1ccc(C(=C(Cn2cnnc2)c2ccc(O)c(F)c2)c2ccc(O)cc2)cc1`, the inhibition in assay [1] and in assay [2] was 0% each time.
For the compound `N#CCC(=C(c1ccc(O)cc1)c1ccc(O)cc1)c1ccc(O)c(F)c1`, the inhibition in assay [1] and in assay [2] was 0% throughout.
With `Nc1ccc(C(Cn2cncn2)=C(c2ccc(O)cc2)c2ccc(O)cc2)cc1`, the inhibition in assay [1] was found to be 2%; in assay [2], 0%.
For `N#CCC(=C(c1ccc(O)cc1)c1ccc(O)cc1)c1ccc(N)cc1`, in that order: 0% and 0%.
For `Nc1ccc(C(Cn2cnnc2)=C(c2ccc(O)cc2)c2ccc(O)cc2)cc1`, in that order: 36% and 13%.
Regarding `Oc1ccc(C(=C(Cn2ccnc2)c2ccccc2)c2ccc(O)cc2)cc1`, in the assay with MCF7 [3], the Activity amounted to 26%. Besides, the inhibition in assay [1] (filed as modulator) and in assay [2] (filed as modulator) was more than 90% in each case.
As to `N#CCC(=C(c1ccc(O)cc1)c1ccc(O)cc1)c1ccccc1`, the inhibition in assay [1] (filed as modulator) worked out at 49%; in assay [2] (filed as modulator) it was 56%.
Regarding `Oc1ccc(C(=C(Cn2ccnc2)c2ccc(O)c(F)c2)c2ccc(O)cc2)cc1`, in the assay on MCF7 [3], the Activity was found to be 26%. Moreover, the inhibition in assay [1] (filed as modulator) and in assay [2] (filed as modulator) was more than 90% throughout.
Regarding `CCC(=C(c1ccc(O)cc1)c1ccc(O)cc1)c1ccccc1`, the inhibition in assay [1] (filed as modulator) is more than 90%; in assay [2] (filed as modulator), 80%.
On to `Oc1ccc(C(Cn2cnnc2)=C(c2ccc(O)cc2)c2ccc(O)cc2)cc1`, for which the inhibition in assay [1] (filed as modulator) and in assay [2] (filed as modulator) was more than 90% in each case.

For the origin of these results see ChEMBL document CHEMBL4715691, “Synthesis of Triphenylethylene Bisphenols as Aromatase Inhibitors That Also Modulate Estrogen Receptors” (J Med Chem, 2016).
